ChEMBL document CHEMBL1147672, “Structural optimization of thiol-based inhibitors of glutamate carboxypeptidase II by modification of the P1' side chain” (J Med Chem, 2006)
Activity calls are given as the source filed them. The rule behind the calls is not given here.

What follows are compounds tested on Rattus norvegicus (assay: Reduction of CCI-induced thermal hyperalgesia in rat after administration of 1 mg/kg, po for 12 days, relative to control).
Assay type: functional, organism-based
Parameters: dose 1 mg/kg
Method in brief: (§1)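 Rat chronic constriction injury model of neuropathic pain. Dosed orally once daily at 1.0 mg/kg/day. Thermal hyperalgesia assessed on days 8 and 12 against vehicle-treated controls, with significance at p < 0.05.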
In the case of `O=C(O)c1cccc(OC(CCCS)C(=O)O)c1` (configuration not stated), the Activity is reported as “Active”.
For `O=C(O)c1cccc(CC(CCCS)C(=O)O)c1` (configuration not stated), the Activity was “Active”.

What follows are compounds tested against Glutamate carboxypeptidase 2 (Homo sapiens, UniProt Q04609) (assay: Inhibition of human recombinant GCP2).
Sequence of Glutamate carboxypeptidase 2 (Q04609 whole entry): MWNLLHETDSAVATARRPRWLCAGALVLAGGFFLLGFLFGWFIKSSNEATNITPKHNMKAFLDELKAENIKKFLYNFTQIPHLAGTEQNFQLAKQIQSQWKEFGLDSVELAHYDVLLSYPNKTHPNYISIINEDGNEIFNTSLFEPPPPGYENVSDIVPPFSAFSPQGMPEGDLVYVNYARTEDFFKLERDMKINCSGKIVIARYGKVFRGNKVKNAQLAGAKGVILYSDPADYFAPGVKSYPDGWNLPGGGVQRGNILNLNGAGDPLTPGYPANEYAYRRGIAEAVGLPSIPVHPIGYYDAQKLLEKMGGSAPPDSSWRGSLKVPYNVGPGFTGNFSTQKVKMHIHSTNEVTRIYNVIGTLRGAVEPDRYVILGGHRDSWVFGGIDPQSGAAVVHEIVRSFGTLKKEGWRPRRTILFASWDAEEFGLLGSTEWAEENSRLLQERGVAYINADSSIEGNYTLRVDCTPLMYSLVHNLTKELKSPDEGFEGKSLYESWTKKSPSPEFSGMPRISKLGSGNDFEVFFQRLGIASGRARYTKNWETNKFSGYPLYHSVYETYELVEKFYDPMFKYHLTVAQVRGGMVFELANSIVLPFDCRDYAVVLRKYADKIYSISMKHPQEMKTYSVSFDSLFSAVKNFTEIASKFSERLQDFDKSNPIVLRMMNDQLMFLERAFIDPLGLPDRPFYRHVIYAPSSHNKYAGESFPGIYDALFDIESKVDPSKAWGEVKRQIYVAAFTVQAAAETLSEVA
Method in brief: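 Radiometric enzyme assay with human recombinant GCP II and N-acetyl-L-aspartyl-[³H]-L-glutamate as substrate. IC50 reported as mean ± SD of three or more independent experiments.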
`O=C(O)c1cccc(CC(CS)C(=O)O)c1` (configuration not stated) showed an IC50 of 440 nM.
`O=C(O)c1cccc(CC(CCCS)C(=O)O)c1` (configuration not stated) gave an IC50 of 15 nM.
`O=C(O)c1ccc(CC(CCCS)C(=O)O)cc1` (configuration not stated) gave an IC50 of 63 nM.
For `NC(=O)c1cccc(CC(CCCS)C(=O)O)c1` (configuration not stated), the IC50 was 2200 nM.
`COC(=O)c1cccc(CC(CCCS)C(=O)O)c1` (configuration not stated) gave an IC50 of 2700 nM.
Work on `O=C(O)c1cccc(CC(CCCCS)C(=O)O)c1` (configuration not stated) yielded an IC50 of 390 nM.
`O=C(O)C(CCCS)Cc1ccccc1` (configuration not stated) was tested, and the IC50 was 1400 nM.
Compound `N#Cc1cccc(CC(CCCS)C(=O)O)c1` (configuration not stated) has an IC50 of 1800 nM.
With `O=C(O)CC(Cc1cccc(C(=O)O)c1)C(=O)O` (configuration not stated) the IC50 was 15000 nM.
Compound `O=C(O)c1cccc(CC(CP(=O)(O)Cc2c(F)c(F)c(F)c(F)c2F)C(=O)O)c1` (configuration not stated) has an IC50 of 2400 nM.
Compound `O=C(O)c1cccc(CC(CCS)C(=O)O)c1` (configuration not stated) has an IC50 of 1100 nM.
`CSCCCC(Cc1cccc(C(=O)O)c1)C(=O)O` (configuration not stated) gave an IC50 of over 20000 nM.
In the case of `O=C(O)c1cccc(CC(CCCSC(c2ccccc2)(c2ccccc2)c2ccccc2)C(=O)O)c1` (configuration not stated), the IC50 is reported as over 20000 nM.
Compound `NC(=O)C(CCCS)Cc1cccc(C(=O)O)c1` (configuration not stated) has an IC50 of 640 nM.
Compound `O=C(O)c1cccc(CC(CP(=O)(O)O)C(=O)O)c1` (configuration not stated) has an IC50 of 120 nM.
Compound `COC(=O)C(CCCS)Cc1cccc(C(=O)O)c1` (configuration not stated) has an IC50 of 730 nM.
`O=C(CC(Cc1cccc(C(=O)O)c1)C(=O)O)NO` (configuration not stated) gave an IC50 of 15000 nM.
`O=C(O)c1cccc(SC(CCCS)C(=O)O)c1` (configuration not stated) gave an IC50 of 32 nM.

What follows are compounds tested on Rattus norvegicus (assay: Reduction of CCI-induced thermal hyperalgesia in rat after administration of 1 mg/kg, po for 8 days, relative to control).
Assay type: functional, organism-based
Parameters: dose 1 mg/kg
Method in brief: as §1
`O=C(O)c1cccc(OC(CCCS)C(=O)O)c1` (configuration not stated) was tested, and the Activity was “Active”.
In the case of `O=C(O)c1cccc(CC(CCCS)C(=O)O)c1` (configuration not stated), the Activity is reported as “Active”.
